# Experiment: Cytotoxicity against rat RBL2H3 cells by MTT assay
# Assay type: cell-based
# Parameters: concentration or dose not given beside the values
# Conditions: rbl-2h3
# In short: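 RBL2H3 cells (α-MEM) or PC12 cells (D-MEM), both with 10% FBS, treated at a single dose in 0.1% DMSO; 0.1% DMSO control; 37 °C, 5% CO2. MTT (5 mg/mL) added 4 h before the end, then SDS/DMF lysis buffer (pH 7.2) for 6 h; absorbance read at 570 nm. Cytotoxicity % calculated from background-corrected OD versus control.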
row,SMILES,Activity [%]
1,CCOC(=O)CNC(=O)[C@]12CC[C@@H](C)[C@H](C)[C@H]1C1=CC[C@@H]3[C@@]4(C)CCC(=O)C(C)(C)[C@@H]4CC[C@@]3(C)[C@]1(C)CC2,1.7
2,COC(=O)C(CC(C)C)NC(=O)[C@]12CC[C@@H](C)[C@H](C)[C@H]1C1=CC[C@@H]3[C@@]4(C)Cc5cnn(-c6ccc(F)cc6)c5C(C)(C)[C@@H]4CC[C@@]3(C)[C@]1(C)CC2 (some centres undefined),1
3,C[C@H]1[C@H](C)CC[C@]2(C(=O)NCCC3CCN(Cc4ccccc4)CC3)CC[C@]3(C)C(=CC[C@@H]4[C@@]5(C)Cc6nc7ccccc7nc6C(C)(C)[C@@H]5CC[C@]43C)[C@H]12,59.5
4,COC(=O)C(CC(C)C)NC(=O)[C@]12CC[C@@H](C)[C@H](C)[C@H]1C1=CC[C@@H]3[C@@]4(C)Cc5cncnc5C(C)(C)[C@@H]4CC[C@@]3(C)[C@]1(C)CC2 (some centres undefined),10.3
5,C[C@H]1[C@H](C)CC[C@]2(C(=O)O)CC[C@]3(C)C(=CC[C@@H]4[C@@]5(C)Cc6nc7ccccc7nc6C(C)(C)[C@@H]5CC[C@]43C)[C@H]12,3.5
6,COC(=O)C(Cc1ccccc1)NC(=O)[C@]12CC[C@@H](C)[C@H](C)[C@H]1C1=CC[C@@H]3[C@@]4(C)Cc5c([nH]c6ccc(Br)cc56)C(C)(C)[C@@H]4CC[C@@]3(C)[C@]1(C)CC2 (some centres undefined),16
7,C[C@H]1[C@H](C)CC[C@]2(C(=O)O)CC[C@]3(C)C(=CC[C@@H]4[C@@]5(C)Cc6cncnc6C(C)(C)[C@@H]5CC[C@]43C)[C@H]12,4.3
8,COC(=O)C(Cc1ccccc1)NC(=O)[C@]12CC[C@@H](C)[C@H](C)[C@H]1C1=CC[C@@H]3[C@@]4(C)Cc5nc6cc(Cl)c(Cl)cc6nc5C(C)(C)[C@@H]4CC[C@@]3(C)[C@]1(C)CC2 (some centres undefined),7.7
9,CCOC(=O)CNC(=O)[C@]12CC[C@@H](C)[C@H](C)[C@H]1C1=CC[C@@H]3[C@@]4(C)Cc5cn[nH]c5C(C)(C)[C@@H]4CC[C@@]3(C)[C@]1(C)CC2,0.4
10,COC(=O)C(Cc1ccccc1)NC(=O)[C@]12CC[C@@H](C)[C@H](C)[C@H]1C1=CC[C@@H]3[C@@]4(C)CCC(=O)C(C)(C)[C@@H]4CC[C@@]3(C)[C@]1(C)CC2 (some centres undefined),1.1
11,C[C@H]1[C@H](C)CC[C@]2(C(=O)NCCCN3CCOCC3)CC[C@]3(C)C(=CC[C@@H]4[C@@]5(C)Cc6nc7ccccc7nc6C(C)(C)[C@@H]5CC[C@]43C)[C@H]12,31.3
12,COC(=O)C(CC(C)C)NC(=O)[C@]12CC[C@@H](C)[C@H](C)[C@H]1C1=CC[C@@H]3[C@@]4(C)CC[C@H](OC(C)=O)C(C)(C)[C@@H]4CC[C@@]3(C)[C@]1(C)CC2 (some centres undefined),6.6
13,CCOC(=O)CNC(=O)[C@]12CC[C@@H](C)[C@H](C)[C@H]1C1=CC[C@@H]3[C@@]4(C)CC[C@H](OC(C)=O)C(C)(C)[C@@H]4CC[C@@]3(C)[C@]1(C)CC2,1.6
14,C[C@H]1[C@H](C)CC[C@]2(C(=O)NC3CCN(Cc4ccccc4)CC3)CC[C@]3(C)C(=CC[C@@H]4[C@@]5(C)Cc6nc7ccccc7nc6C(C)(C)[C@@H]5CC[C@]43C)[C@H]12,51.1
15,CSCC[C@@H](NC(=O)[C@]12CC[C@@H](C)[C@H](C)[C@H]1C1=CC[C@@H]3[C@@]4(C)Cc5nc6ccccc6nc5C(C)(C)[C@@H]4CC[C@@]3(C)[C@]1(C)CC2)C(=O)O,6.2
16,COC(=O)C(Cc1ccccc1)NC(=O)[C@]12CC[C@@H](C)[C@H](C)[C@H]1C1=CC[C@@H]3[C@@]4(C)Cc5c([nH]c6ccc(Cl)cc56)C(C)(C)[C@@H]4CC[C@@]3(C)[C@]1(C)CC2 (some centres undefined),1.6
17,CCOC(=O)CNC(=O)[C@]12CC[C@@H](C)[C@H](C)[C@H]1C1=CC[C@@H]3[C@@]4(C)Cc5nc6cc(Cl)c(Cl)cc6nc5C(C)(C)[C@@H]4CC[C@@]3(C)[C@]1(C)CC2,2
18,C[C@H]1[C@H](C)CC[C@]2(C(=O)O)CC[C@]3(C)C(=CC[C@@H]4[C@@]5(C)Cc6nc7cc(Cl)c(Cl)cc7nc6C(C)(C)[C@@H]5CC[C@]43C)[C@H]12,2.2
19,CCOC(=O)CNC(=O)[C@]12CC[C@@H](C)[C@H](C)[C@H]1C1=CC[C@@H]3[C@@]4(C)Cc5cnn(-c6ccccc6)c5C(C)(C)[C@@H]4CC[C@@]3(C)[C@]1(C)CC2,1.2
20,COC(=O)C(Cc1ccccc1)NC(=O)[C@]12CC[C@@H](C)[C@H](C)[C@H]1C1=CC[C@@H]3[C@@]4(C)C=C(C#N)C(=O)C(C)(C)[C@@H]4CC[C@@]3(C)[C@]1(C)CC2 (some centres undefined),5.4
21,C[C@H]1[C@H](C)CC[C@]2(C(=O)O)CC[C@]3(C)C(=CC[C@@H]4[C@@]5(C)Cc6c([nH]c7ccc(Br)cc67)C(C)(C)[C@@H]5CC[C@]43C)[C@H]12,3.7
22,C[C@H]1[C@H](C)CC[C@]2(C(=O)O)CC[C@]3(C)C(=CC[C@@H]4[C@@]5(C)Cc6cnoc6C(C)(C)[C@@H]5CC[C@]43C)[C@H]12,2.1

row,SMILES,Activity [%]
1,COC(=O)C(Cc1ccccc1)NC(=O)[C@]12CC[C@@H](C)[C@H](C)[C@H]1C1=CC[C@@H]3[C@@]4(C)Cc5cnn(-c6ccccc6)c5C(C)(C)[C@@H]4CC[C@@]3(C)[C@]1(C)CC2 (some centres undefined),0.9
2,COC(=O)C(Cc1ccccc1)NC(=O)[C@]12CC[C@@H](C)[C@H](C)[C@H]1C1=CC[C@@H]3[C@@]4(C)Cc5nc6ccccc6nc5C(C)(C)[C@@H]4CC[C@@]3(C)[C@]1(C)CC2 (some centres undefined),12.4
3,COC(=O)C(CC(C)C)NC(=O)[C@]12CC[C@@H](C)[C@H](C)[C@H]1C1=CC[C@@H]3[C@@]4(C)Cc5nc6ccccc6nc5C(C)(C)[C@@H]4CC[C@@]3(C)[C@]1(C)CC2 (some centres undefined),0.5
4,C[C@H]1[C@H](C)CC[C@]2(C(=O)O)CC[C@]3(C)C(=CC[C@@H]4[C@@]5(C)Cc6c([nH]c7ccc(Cl)cc67)C(C)(C)[C@@H]5CC[C@]43C)[C@H]12,2.9
5,C[C@H]1[C@H](C)CC[C@]2(C(=O)O)CC[C@]3(C)C(=CC[C@@H]4[C@@]5(C)Cc6cnn(-c7ccc(F)cc7)c6C(C)(C)[C@@H]5CC[C@]43C)[C@H]12,1.5
6,COC(=O)C(CC(C)C)NC(=O)[C@]12CC[C@@H](C)[C@H](C)[C@H]1C1=CC[C@@H]3[C@@]4(C)Cc5cnoc5C(C)(C)[C@@H]4CC[C@@]3(C)[C@]1(C)CC2 (some centres undefined),17.7
7,CCOC(=O)CNC(=O)[C@]12CC[C@@H](C)[C@H](C)[C@H]1C1=CC[C@@H]3[C@@]4(C)Cc5c([nH]c6ccc(Cl)cc56)C(C)(C)[C@@H]4CC[C@@]3(C)[C@]1(C)CC2,14.7
8,CCOC(=O)CNC(=O)[C@]12CC[C@@H](C)[C@H](C)[C@H]1C1=CC[C@@H]3[C@@]4(C)Cc5c([nH]c6ccc(Br)cc56)C(C)(C)[C@@H]4CC[C@@]3(C)[C@]1(C)CC2,1.7
9,COC(=O)C(Cc1ccccc1)NC(=O)[C@]12CC[C@@H](C)[C@H](C)[C@H]1C1=CC[C@@H]3[C@@]4(C)Cc5cn[nH]c5C(C)(C)[C@@H]4CC[C@@]3(C)[C@]1(C)CC2 (some centres undefined),1.9
10,COC(=O)C(Cc1ccccc1)NC(=O)[C@]12CC[C@@H](C)[C@H](C)[C@H]1C1=CC[C@@H]3[C@@]4(C)CC[C@H](OC(C)=O)C(C)(C)[C@@H]4CC[C@@]3(C)[C@]1(C)CC2 (some centres undefined),12.4
11,CCOC(=O)CNC(=O)[C@]12CC[C@@H](C)[C@H](C)[C@H]1C1=CC[C@@H]3[C@@]4(C)Cc5cncnc5C(C)(C)[C@@H]4CC[C@@]3(C)[C@]1(C)CC2,1.9
12,COC(=O)C(Cc1ccccc1)NC(=O)[C@]12CC[C@@H](C)[C@H](C)[C@H]1C1=CC[C@@H]3[C@@]4(C)Cc5cnn(-c6ccc(F)cc6)c5C(C)(C)[C@@H]4CC[C@@]3(C)[C@]1(C)CC2 (some centres undefined),2
13,C[C@H]1[C@H](C)CC[C@]2(C(=O)O)CC[C@]3(C)C(=CC[C@@H]4[C@@]5(C)Cc6cnn(-c7ccccc7)c6C(C)(C)[C@@H]5CC[C@]43C)[C@H]12,2.4
14,COC(=O)C(CC(C)C)NC(=O)[C@]12CC[C@@H](C)[C@H](C)[C@H]1C1=CC[C@@H]3[C@@]4(C)Cc5cn[nH]c5C(C)(C)[C@@H]4CC[C@@]3(C)[C@]1(C)CC2 (some centres undefined),0.9
15,C[C@H]1[C@H](C)CC[C@]2(C(=O)O)CC[C@]3(C)C(=CC[C@@H]4[C@@]5(C)Cc6cn[nH]c6C(C)(C)[C@@H]5CC[C@]43C)[C@H]12,0.1
16,COC(=O)C(CC(C)C)NC(=O)[C@]12CC[C@@H](C)[C@H](C)[C@H]1C1=CC[C@@H]3[C@@]4(C)Cc5c([nH]c6ccc(Cl)cc56)C(C)(C)[C@@H]4CC[C@@]3(C)[C@]1(C)CC2 (some centres undefined),15
17,C[C@H]1[C@H](C)CC[C@]2(C(=O)O)CC[C@]3(C)C(=CC[C@@H]4[C@@]5(C)C=C(C#N)C(=O)C(C)(C)[C@@H]5CC[C@]43C)[C@H]12,4.3
18,C[C@H]1[C@H](C)CC[C@]2(C(=O)NCCN3CCCCC3)CC[C@]3(C)C(=CC[C@@H]4[C@@]5(C)Cc6nc7ccccc7nc6C(C)(C)[C@@H]5CC[C@]43C)[C@H]12,52.1
19,COC(=O)C(CC(C)C)NC(=O)[C@]12CC[C@@H](C)[C@H](C)[C@H]1C1=CC[C@@H]3[C@@]4(C)Cc5c([nH]c6ccc(Br)cc56)C(C)(C)[C@@H]4CC[C@@]3(C)[C@]1(C)CC2 (some centres undefined),3
20,COC(=O)C(CC(C)C)NC(=O)[C@]12CC[C@@H](C)[C@H](C)[C@H]1C1=CC[C@@H]3[C@@]4(C)Cc5nc6cc(Cl)c(Cl)cc6nc5C(C)(C)[C@@H]4CC[C@@]3(C)[C@]1(C)CC2 (some centres undefined),0.7
21,COC(=O)C(Cc1ccccc1)NC(=O)[C@]12CC[C@@H](C)[C@H](C)[C@H]1C1=CC[C@@H]3[C@@]4(C)Cc5cncnc5C(C)(C)[C@@H]4CC[C@@]3(C)[C@]1(C)CC2 (some centres undefined),2.6
22,COC(=O)C(CC(C)C)NC(=O)[C@]12CC[C@@H](C)[C@H](C)[C@H]1C1=CC[C@@H]3[C@@]4(C)C=C(C#N)C(=O)C(C)(C)[C@@H]4CC[C@@]3(C)[C@]1(C)CC2 (some centres undefined),58.1
